Results reported in publication PMC4215946 (Bioorganic & medicinal chemistry, 2013).

What was measured:
[1] = system: CEM cells; test: Mitochondrial membrane potential; assay type: cell-based, human
Summary of the method: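 CEM cells grown in RPMI with 10% heat-inactivated FBS at 37 °C, 5% CO2, then given 1 µM final test compound for 6 and 8 h. Stained with JC-1 (MitoProbe) per kit protocol: red aggregates mean polarized mitochondria, green monomers mean depolarized. Green cells scored by flow cytometry, about 10,000 events per sample. Controls were 50 µM CCCP, 1% v/v DMSO and untreated cells. Triplicates, mean ± standard deviation; two-tailed paired t-test.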

[2] = system: CEM cells; test: Annexin V/PI apoptosis/necrosis assay; assay type: cell-based, human; conditions: 72 h
Summary of the method: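 CEM cells in RPMI/10% heat-inactivated FBS, 50,000 per well, rested 1 h, then dosed from DMSO dilutions; 72 h, 37 °C, 5% CO2. Collected on ice, annexin V-FITC/PI in binding buffer 15 min on ice, dark; ~10,000 events by flow. Apoptotic = early+late annexin-positive; PI-only = necrotic. Controls: untreated, 1% DMSO, 1 mM H2O2. Four wells; three independent experiments.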

[3] = system: caspase-3; test: Live-cell detection of intracellular caspase-3 activation; assay type: cell-based, human; conditions: CEM cells, 1 µM, 8 h
Summary of the method: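 CEM cells in RPMI with 10% heat-inactivated FBS and penicillin/streptomycin, 37 °C, 5% CO2, seeded at 50,000 per well. Exposed to 1 µM test compound (DMSO dilutions) for 8 h, then labelled with fluorogenic NucView 488 caspase-3/7 live-cell substrate. Green-positive cells counted by flow cytometry, about 10,000 events per sample. Controls were 50 µM CCCP, 1% v/v DMSO and untreated cells. Mean ± standard deviation; two-tailed paired t-test.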

[4] = Solubility observation in cell culture medium; assay type: physicochemical; conditions: cell culture medium (aqueous environment)

Structure (SMILES): N#CC(C#N)=NNc1cccc(Cl)c1 [CCCP, carbonyl cyanide 3-chlorophenylhydrazone, reference compound]
- mitochondrial depolarization (JC-1 green signal) ([1]; 50 µM, positive control): strongly induced mitochondrial depolarization

Structure (SMILES): CCCCCCCCCCCC(=O)c1cc(O)c2ccccc2c1O [Compound 3, 2-Dodecanoyl-1,4-naphthohydroquinone]
- apoptosis (annexin V-FITC positive cells, early + late) ([2]; 10 µM): 95.35%
- mode of cell death (apoptosis vs necrosis) ([2]; 10 µM): preferentially induce cell death via apoptosis
- mitochondrial depolarization (JC-1 green signal) ([1]; 1 µM, 6 and 8 h): induced a significant increase in mitochondrial depolarization from 6 to 8 h
- caspase-3 activation [3]: has a tendency to induce cytotoxicity via caspase-3 activation

Structure (SMILES): CCC(=O)c1cc(O)c2ccccc2c1O [Compound 4, 2-Propanoyl-1,4-naphthohydroquinone]
- solubility in cell culture medium [4]: generated insoluble crystals when added to the cell culture medium

Structure (SMILES): C/C=C/C(=O)c1cc(O)c2ccccc2c1O [Compound 7, 2-Crotonyl-1,4-naphthohydroquinone]
- apoptosis (annexin V-FITC positive cells, early + late) ([2]; 50 µM): 1.7%
- mode of cell death (apoptosis vs necrosis) ([2]; 50 µM): elicited a substantial amount of necrosis instead of apoptosis
